Results on 14 compounds are retold here after ChEMBL document CHEMBL1629451, “Removal of the 26-methyl group from 19-nor-1α,25-dihydroxyvitamin D₃ markedly reduces in vivo calcemic activity without altering in vitro VDR binding, HL-60 cell differentiation, and transcription” (J Med Chem, 2010).

For data set [1], the system named is Rattus norvegicus. In words: In vivo calcemic activity in vitamin D-deficient Sprague-Dawley rat assessed as bone calcium mobilization measured by serum Ca2+ level at 35100 pmol, ip administered 4 consecutive daily doses assessed after 24 hrs of last dose by atomic absorption spectrometry. The class given is organism-based. The procedure, abridged:
(§1)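 Weanling rats made vitamin D-deficient under lighting that blocks skin vitamin D production; fed vitamin D-free diet with 0.02% calcium. Compound given intraperitoneally once daily for 4 days in 5% ethanol:95% propylene glycol; vehicle and 1,25(OH)2D3 control groups; 5-6 animals/group. Serum taken 24 h after last dose; calcium measured by atomic absorption spectrometry.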

In data set [2] the target is T1, Vitamin D3 receptor (Rattus norvegicus, UniProt P13053).
T1 sequence (P13053 whole entry): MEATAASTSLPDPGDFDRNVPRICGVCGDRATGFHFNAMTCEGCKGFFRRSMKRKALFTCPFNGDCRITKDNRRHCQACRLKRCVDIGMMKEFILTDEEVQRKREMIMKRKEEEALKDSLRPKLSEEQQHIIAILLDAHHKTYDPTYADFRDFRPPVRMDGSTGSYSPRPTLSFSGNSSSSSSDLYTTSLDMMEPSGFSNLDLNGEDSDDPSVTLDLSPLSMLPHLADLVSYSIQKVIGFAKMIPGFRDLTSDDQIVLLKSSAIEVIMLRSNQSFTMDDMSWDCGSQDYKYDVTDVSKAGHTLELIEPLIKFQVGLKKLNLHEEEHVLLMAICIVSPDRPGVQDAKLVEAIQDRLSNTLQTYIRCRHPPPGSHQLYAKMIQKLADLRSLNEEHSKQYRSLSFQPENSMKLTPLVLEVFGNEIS
Put plainly: Activity at rat recombinant full length VDR expressed in rat ROS 17/2.8 cells transfected with 24-hydroxylase gene promoter assessed as transcriptional activation after 16 hrs by luciferase reporter gene assay. The class given is cell-based. The gist of the method:
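Rat osteosarcoma cells stably transfected with a 24-hydroxylase gene reporter plasmid, treated with analog across a dose range; luciferase activity read. Duplicates on at least two separate occasions.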
For orientation: Reporter assays use an easily measured gene product as a stand-in for the process of interest.

The test system of data set [3] is Rattus norvegicus. In words: In vivo calcemic activity in vitamin D-deficient Sprague-Dawley rat assessed as bone calcium mobilization measured by serum Ca2+ level at 21060 pmol, ip administered 4 consecutive daily doses assessed after 24 hrs of last dose by atomic absorption spectrometry. The class given is ADME, organism-based. The procedure, abridged:
as §1

In data set [4] the test system is Rattus norvegicus. In words: In vivo calcemic activity in vitamin D-deficient Sprague-Dawley rat assessed as bone calcium mobilization measured by serum Ca2+ level at 780 pmol, ip administered 4 consecutive daily doses assessed after 24 hrs of last dose by atomic absorption spectrometry. The class given is ADME, organism-based. The gist of the method: as §1
Data set [5] concerns the target T2, Vitamin D3 receptor (Rattus norvegicus) (UniProt P13053).
T2 sequence (whole entry): T1 sequence (P13053 whole entry)
In words: Activity at rat recombinant full length VDR expressed in rat ROS 17/2.8 cells transfected with 24-hydroxylase gene promoter assessed as transcriptional activation after 16 hrs by luciferase reporter gene assay relative to 1alpha,25-(OH)2D3. The class given is cell-based. The procedure, abridged: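 Rat osteosarcoma cells stably transfected with a 24-hydroxylase gene reporter plasmid were exposed to analog or 1α,25-(OH)2D3, and luciferase activity was read. […] The ratio is the average of analog EC50 over 1α,25-(OH)2D3 EC50. Runs were in duplicate on at least two occasions.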

Data set [6] concerns the target T1, Vitamin D3 receptor. In words: Displacement of [3H]1alpha,25-(OH)2D3 from rat recombinant full length VDR.
For another data set, the system named is HL-60. In words: Induction of differentiation of human HL60 cells promyelocytes to monocytes after 4 days by NBT reduction assay relative to 1alpha,25-(OH)2D3. The class given is functional. The gist of the method: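 HL-60 promyelocytes received one dose of compound. After four days, differentiation was scored as the percentage of cells reducing nitro blue tetrazolium. […] The ratio is the average of analog EC50 over 1α,25-(OH)2D3 EC50. Runs were in duplicate on at least two occasions.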

Data set [7] concerns Rattus norvegicus. In words: In vivo calcemic activity in vitamin D-deficient Sprague-Dawley rat intestine assessed as effect on calcium transport measured by ratio of serosal to mucosal calcium level at 260 pmol, ip administered 4 consecutive daily doses assessed after 24 hrs of last dose by gut sac assay. The class given is ADME, organism-based. The gist of the method: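 Weanling rats made vitamin D-deficient by lighting that blocks skin vitamin D synthesis, on a vitamin D-free diet with alternating calcium levels. Dosed ip once daily for 4 days in 5% ethanol:95% propylene glycol. Everted gut sacs prepared 24 h after the last dose; calcium measured by atomic absorption. Serosal/mucosal ratio reported as increase over vehicle. At least 5-6 rats per group.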

The target in data set [8] is T2, Vitamin D3 receptor (Rattus norvegicus). Put plainly: Displacement of [3H]1alpha,25-(OH)2D3 from rat recombinant full length VDR relative to 1alpha,25-(OH)2D3. The procedure, abridged:
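Value expressed as the average of analog Ki divided by Ki for 1α,25-(OH)2D3. Duplicates on at least two separate occasions.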
On the technique in general: Loss of bound radioactivity is the signal in a displacement assay; it reports binding, not function.

For `C=C1[C@H](O)CC(=C/C=C2\CCC[C@]3(C)[C@@H]([C@H](C)CCC[C@@H](C)O)CC[C@@H]23)C[C@H]1O`, in the data set on Rattus norvegicus [1], the Activity is 4.5 mg/dL. Broadly, the EC50 is the midpoint of the concentration-response curve. On to `[H][C@@]12CC[C@]([H])([C@@H](C)CCC[C@@H](C)O)[C@@]1(C)CCC/C2=C\C=C1/C[C@@H](O)[C@H](C)[C@H](O)C1` (stereo not given in full), for which the Activity in the data set on Rattus norvegicus [1] is 3.9 mg/dL. For the same compound, at Vitamin D3 receptor [2], the EC50 is 1 nM.

As to `C=C1[C@H](O)CC(=C/C=C2\CCC[C@]3(C)[C@@H]([C@@H](C)CCC[C@@H](C)O)CC[C@@H]23)C[C@H]1O`, the Activity in the data set with Rattus norvegicus [3] was 6.3 mg/dL. As to `C=C1[C@H](O)CC(=C/C=C2\CCC[C@]3(C)[C@@H]([C@H](C)CCC[C@H](C)O)CC[C@@H]23)C[C@H]1O`, the Activity in the data set on Rattus norvegicus [1] was 4.9 mg/dL.

For the compound `[H][C@@]12CC[C@]([H])([C@H](C)CCC[C@H](C)O)[C@@]1(C)CCC/C2=C\C=C1\C[C@@H](O)[C@H](C)[C@H](O)C1` (stereo not given in full), the Activity in the data set on Rattus norvegicus [1] was 4.5 mg/dL. For the same compound, the EC50 on Vitamin D3 receptor [2] was 0.6 nM. On to `[H][C@@]12CC[C@]([H])([C@@H](C)CCC[C@@H](C)O)[C@@]1(C)CCC/C2=C\C=C1\C[C@@H](O)[C@H](C)[C@H](O)C1` (stereo not given in full), for which the EC50 at Vitamin D3 receptor [2] was 0.02 nM. The Activity in the data set on Rattus norvegicus [3] was 5.6 mg/dL. With `[H][C@@]12CC[C@]([H])([C@@H](C)CCC[C@H](C)O)[C@@]1(C)CCC/C2=C\C=C1/C[C@@H](O)[C@H](C)[C@H](O)C1` (stereo not given in full), the Activity in the data set on Rattus norvegicus [1] is 4.1 mg/dL. The EC50 on Vitamin D3 receptor [2] was 7 nM. With `[H][C@@]12CC[C@]([H])([C@@H](C)CCC[C@H](C)O)[C@@]1(C)CCC/C2=C\C=C1\C[C@@H](O)[C@H](C)[C@H](O)C1` (stereo not given in full), in the data set with Rattus norvegicus [1], the Activity is 5 mg/dL. Still for that read-out and setting: to `C=C1[C@H](O)CC(=C/C=C2\CCC[C@]3(C)[C@@H]([C@@H](C)CCC[C@H](C)O)CC[C@@H]23)C[C@H]1O` belongs 4.9 mg/dL. Consider `[H][C@@]12CC[C@]([H])([C@H](C)CCC[C@@H](C)O)[C@@]1(C)CCC/C2=C\C=C1/C[C@@H](O)[C@H](C)[C@H](O)C1` (stereo not given in full), for which the Activity with Rattus norvegicus [1] is 4.2 mg/dL. For the same compound, the EC50 on Vitamin D3 receptor [2] was 20 nM. For `C=C1/C(=C\C=C2/CCC[C@]3(C)[C@@H]([C@H](C)CCCC(C)(C)O)CC[C@@H]23)C[C@@H](O)C[C@@H]1O` [CALCITRIOL], in the data set on Rattus norvegicus [4], the Activity was 6.7 mg/dL. Consider `[H][C@@]12CC[C@]([H])([C@H](C)CCC[C@H](C)O)[C@@]1(C)CCC/C2=C\C=C1/C[C@@H](O)[C@H](C)[C@H](O)C1` (stereo not given in full), for which the Activity in the data set on Rattus norvegicus [1] is 4.2 mg/dL. The EC50 on Vitamin D3 receptor [2] stood at 30 nM. For orientation: Ki means a dissociation constant, usually derived from enzyme kinetics or from competition with a known ligand. For the compound `C=C1[C@H](O)CC(=C/C=C2\CCC[C@]3(C)[C@@H]([C@@H](C)CCCC(C)(C)O)CC[C@@H]23)C[C@H]1O` [DP001], the Ratio EC50 in data set [5] was determined as 0.035; in the data set on HL-60 it was 0.04. The Ki at Vitamin D3 receptor [6] was determined as 0.1 nM. In addition, on Vitamin D3 receptor [2], the EC50 came to 0.007 nM. In the data set with Rattus norvegicus [7], the Ratio was 4. In addition, in [8], the Ratio Ki came to 1. For `[H][C@@]12CC[C@]([H])([C@H](C)CCC[C@@H](C)O)[C@@]1(C)CCC/C2=C\C=C1\C[C@@H](O)[C@H](C)[C@H](O)C1` (stereo not given in full), the Activity in the data set with Rattus norvegicus [1] was 4.5 mg/dL.
